Series [1] can be described thus: Cytotoxicity against human HepG2 cells assessed as reduction in cell viability incubated for 7 days by MTT assay. The class given is toxicity, cell-based. The settings on record: time 7 day. The method, boiled down: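 HepG2 (human hepatocellular carcinoma) viability by MTT assay, optical density read on a kinetic microplate reader. CC50 is the concentration giving 50% reduction of viability. Mean of at least two independent experiments.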

The nature of series [2]: Ratio of compound EC50 to N-((5-bromopyridin-2-yl)carbamothioyl)-4-chlorobenzamide EC50 for antiviral activity against Hepatitis B virus genotype C infected in chimeric humanized liver mouse model PXB cells assessed as inhibition of HBcrAg level treated with infected cells on day 2 and measured on day 12 to 14 by ELISA. It is filed as functional. The settings on record: time 10-12 day. The procedure, abridged: (§1)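 PXB hepatocytes received serially diluted compound on day 2 and HBV genotype C on day 0. After 20–28 h, cells were washed and compound-containing medium renewed. Supernatant antigen on days 12–14 was measured by ELISA to give EC50 (50% antigen reduction). Each value is expressed as a ratio to the EC50 of the parent lead compound in the same antigen assay.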

Series [3] is described as follows: Ratio of compound EC50 to N-((5-bromopyridin-2-yl)carbamothioyl)-4-chlorobenzamide EC50 for antiviral activity against Hepatitis B virus genotype C infected in chimeric humanized liver mouse model PXB cells assessed as inhibition of HBsAg level treated with infected cells on day 2 and measured on day 12 to 14 by ELISA. It is filed as functional. The note with it: time 10-12 day. The method, boiled down: as §1

The nature of series [4]: Cytotoxicity against human RBE cells assessed as reduction in cell viability by MTT assay. It is filed as toxicity, cell-based. The procedure, abridged: (§2)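 Each cell line cultured with serially diluted compound, then viability measured by MTT assay on a microplate reader. CC50 is the concentration giving 50% reduction of viability.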
Series [5] can be described thus: Cytotoxicity against human HuCCT-1 cells assessed as reduction in cell viability by MTT assay. The class given is toxicity, cell-based. The method, boiled down: as §2
Series [6] in a line: Cytotoxicity against human HLE cells assessed as reduction in cell viability by MTT assay. It is filed as toxicity, cell-based. The method, boiled down:
as §2
On the technique in general: Formazan colour is commonly taken as a measure of viable cells.

Series [7] in a line: Cytotoxicity against human SSP-25 cells assessed as reduction in cell viability by MTT assay. The class given is toxicity, cell-based. The method, boiled down:
as §2

Series [8] in a line: Cytotoxicity against human G415 cells assessed as reduction in cell viability by MTT assay. It is filed as toxicity, cell-based. The procedure, abridged:
as §2

Series [9] can be described thus: Cytotoxicity against human Li-7 cells assessed as reduction in cell viability by MTT assay. It is filed as toxicity, cell-based. The procedure, abridged: as §2
The nature of series [10]: Cytotoxicity against human Huh-7 cells assessed as reduction in cell viability by MTT assay. It is filed as toxicity, cell-based. The procedure, abridged:
as §2

Series [11] is described as follows: Cytotoxicity against human LI90 cells assessed as reduction in cell viability by MTT assay. It is filed as toxicity, cell-based. The method, boiled down:
as §2

Series [12] has as its system Hepatitis B virus. Kind of series: Antiviral activity against Hepatitis B virus genotype C infected in chimeric humanized liver mouse model PXB cells assessed as inhibition of HBsAg level treated with infected cells on day 2 and measured on day 12 to 14 by ELISA. The class given is functional, organism-based. The procedure, abridged: (§3)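 Human hepatocytes (PXB cells) from chimeric humanized-liver mice were seeded in 96-well plates, with serially diluted compound in fresh medium added on day 2. HBV genotype C was added on day 0. After 20–28 h, cells were PBS-washed and medium plus compound replenished. Supernatants were harvested on days 12–14, and antigen was quantified by ELISA. EC50 is the concentration giving 50% antigen reduction.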
(ELISA stands for enzyme-linked immunosorbent assay.)

The subject of series [13] is Hepatitis B virus. Kind of series: Antiviral activity against Hepatitis B virus genotype C infected in chimeric humanized liver mouse model PXB cells assessed as inhibition of HBcrAg level treated with infected cells on day 2 and measured on day 12 to 14 by ELISA. The class given is functional, organism-based. The procedure, abridged:
as §3

Where only a bound is given, the exact number is not on record here.

With `O=C(NC(=S)Nc1ccc(Br)cn1)c1ccc(Br)cc1`, in series [1], the CC50 at 168 h worked out at 41.8 µM. The “Ratio EC50” value in [2] is on record as above 12; in [3], above 4.8.

`O=C(NC(=S)Nc1ccc(C(F)(F)F)cn1)c1ccc(O)cc1`: the CC50 at 168 h in series [1] was determined as 23.7 µM. For the same molecule, the “Ratio EC50” value in [2] was 0.86; in [3] it was above 4.8.

For the molecule `O=C(NC(=S)Nc1ccc(Br)cn1)c1ccc(C(F)(F)F)cc1`, the CC50 at 168 h in [1] was above 100 µM. For the same molecule, the half-maximal cytotoxic concentration (CC50) in [4] was 81.1 µM; in [5], above 100 µM; in series [6], above 100 µM; in series [7], 76.3 µM; in series [8], above 100 µM; in series [9], above 100 µM. Besides, the half-maximal cytotoxic concentration (CC50) in [10] amounted to 92.7 µM; in series [11], 62.1 µM. Further, the “Ratio EC50” value was 1.7 in series [2] and 0.63 in series [3].

Turning to `CC(C)c1ccc(C(=O)NC(=S)Nc2ccc(C(F)(F)F)cn2)cc1`, in series [1], the CC50 at 168 h worked out at 61.9 µM. The “Ratio EC50” value in series [2] is on record as above 12; in [3], above 4.8.

With `O=C(NC(=S)Nc1ccc(Cl)cn1)c1ccc(Cl)cc1`, the half-maximal cytotoxic concentration (CC50) at 168 h in [1] was found to be 66.3 µM. Besides, the “Ratio EC50” value in series [2] is given as 7.5; in series [3], 6.9.

Regarding `COc1ccc(C(=O)NC(=S)Nc2ccc(C(F)(F)F)cn2)cc1`, the CC50 at 168 h in series [1] came to 75.9 µM. Further, the figures for the “Ratio EC50” value in [2] and in [3] were above 12 and above 4.8, respectively.

As for `O=C(NC(=S)Nc1cc2ccccc2cn1)c1ccc(Cl)cc1`, the CC50 at 168 h in [1] came to 79.1 µM. For the same molecule, the “Ratio EC50” value is listed as 2.9 in series [2] and 31 in [3].

As for `O=C(NC(=S)Nc1ccc(Br)cn1)c1ccc(Cl)cc1`, the CC50 at 168 h in [1] was above 100 µM. Also, the half-maximal effective concentration (EC50) came to 0.69 µM in series [12] and 0.044 µM in series [13].

For the molecule `Cc1ccc(C(=O)NC(=S)Nc2ccc(C(F)(F)F)cn2)cc1`, the half-maximal cytotoxic concentration (CC50) at 168 h in series [1] stood at 89.8 µM. The figures for the “Ratio EC50” value in [2] and in series [3] were above 12 and above 4.8, respectively.

On to `O=C(NC(=S)Nc1cc(-c2ccccc2)c(C(F)(F)F)cn1)c1ccc(Cl)cc1`, for which the 50% cytotoxic concentration (CC50) at 168 h in [1] is above 100 µM. Besides, the “Ratio EC50” value in [2] was determined as 22; in [3] it was 11.

In the case of `O=C(NC(=S)Nc1ccc(C(F)(F)F)cn1)c1ccc(Cl)cc1`, the 50% cytotoxic concentration (CC50) at 168 h in series [1] is above 100 µM. Moreover, the cytotoxic concentration (CC50) in series [4] was above 100 µM; in series [5], above 100 µM; in series [6], above 100 µM; in series [7] it was 61.3 µM; in [8], above 100 µM; in series [9] it was above 100 µM. The CC50 in series [10] and in series [11] was above 100 µM throughout. Besides, the “Ratio EC50” value in series [2] worked out at 0.032; in series [3], 0.005.

On to `O=C(NC(=S)Nc1ccc(C(F)(F)F)cn1)c1ccc(C(F)(F)F)cc1`, for which the CC50 at 168 h in [1] is above 100 µM. The “Ratio EC50” value in [2] is on record as 16; in [3], above 2.9.

Turning to `CC(C)(C)c1ccc(C(=O)NC(=S)Nc2ccc(C(F)(F)F)cn2)cc1`, the 50% cytotoxic concentration (CC50) at 168 h in series [1] is above 100 µM. The figures for the “Ratio EC50” value in [2] and in [3] were above 12 and above 4.8, respectively.

For the molecule `O=C(NC(=S)Nc1ccc(C(F)(F)F)cn1)c1ccc(I)cc1`, in series [1], the CC50 at 168 h was above 100 µM. Besides, the “Ratio EC50” value in [2] is listed as above 12; in series [3], above 4.8.

With `O=C(NC(=S)Nc1ccc(C(F)(F)F)cn1)c1ccc([N+](=O)[O-])cc1`, the cytotoxic concentration (CC50) at 168 h in series [1] was above 100 µM. Besides, the “Ratio EC50” value in series [2] amounted to 2.7; in series [3], 0.37.

As to `O=C(NC(=S)Nc1ccc(F)cn1)c1ccc(Cl)cc1`, the CC50 at 168 h in [1] was above 100 µM. For the same molecule, the “Ratio EC50” value in series [2] was found to be 6.2; in series [3] it was 8.1.

For `O=C(NC(=S)Nc1ccc(C(F)(F)F)cn1)c1ccc(Br)cc1`, the 50% cytotoxic concentration (CC50) at 168 h in series [1] is above 100 µM. Moreover, the “Ratio EC50” value came out at 3.8 in series [2] and 2.7 in [3].

Consider `O=C(NC(=S)Nc1ccc(C(F)(F)F)cn1)c1ccc(F)cc1`, for which the half-maximal cytotoxic concentration (CC50) at 168 h in series [1] came to 42.2 µM. For the same molecule, the “Ratio EC50” value in series [2] is recorded as above 12; in series [3] it was above 4.8.

Turning to `Cc1ccc(NC(=S)NC(=O)c2ccc(Cl)cc2)nc1`, the CC50 at 168 h in series [1] was found to be 43.8 µM. The “Ratio EC50” value in [2] is given as 3.7; in series [3] it was 3.8.

On to `O=C(NC(=S)Nc1ccc([N+](=O)[O-])cn1)c1ccc(Cl)cc1`, for which the CC50 at 168 h in series [1] is above 100 µM. Besides, the “Ratio EC50” value was found to be 20 in series [2] and 12 in [3].

For the molecule `O=C(NC(=S)Nc1ccccn1)c1ccc(Cl)cc1`, the CC50 at 168 h in [1] is 26.8 µM. Besides, the “Ratio EC50” value turned out to be 7.6 in series [2] and 5.5 in series [3].

For `C[C@H](Cn1cnc2c(N)ncnc21)OCP(=O)(O)O` [TENOFOVIR ANHYDROUS], the EC50 in series [12] is above 2 µM; in series [13] it was 0.36 µM.

For orientation: CC50 means the concentration giving 50% cytotoxicity. A word on the EC50: it is the midpoint of the concentration-response curve.

For the origin of these results see ChEMBL document CHEMBL5356943, “Development of anti-HBV agents targeting HBV capsid proteins” (RSC Med Chem, 2023).
